Publication PMC10864903 (Heliyon, 2024)
Converted amounts (≈) assume the structure as drawn.

Key:
[1] = system: MTCC-1306 (Bacillus cereus); experiment: Agar-disc diffusion, B. cereus; type: cell-based; details: MTCC1306, read-out: Diameter of Growth Inhibition Zone, B. cereus
B. cereus = experiment: Minimal inhibitory concentration, B. cereus; type: cell-based; details: Bacillus cereus, read-out: Minimal Inhibitory Concentration (MIC), B. cereus
[2] = system: MTCC-2453 (Pseudomonas aeruginosa); experiment: Agar-disc diffusion, P. aeruginosa; type: cell-based; details: MTCC2453, read-out: Diameter of Growth Inhibition Zone, P. aeruginosa
P. aeruginosa = experiment: Minimal inhibitory concentration, P. aeruginosa; type: cell-based; details: Pseudomonas aeruginosa, read-out: Minimal Inhibitory Concentration (MIC), P. aeruginosa
Method in brief: (§1)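 Agar disc diffusion against bacterial strains, following a previously reported method. Strains were P. aeruginosa MTCC-2453 and S. aureus MTCC-96. Test compounds were anthraquinone-linked coumarins. MIC was reported in µg/mL.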

[3] = system: recultured (Enterobacter aerogenes); experiment: Agar-disc diffusion, E. aerogenes; type: cell-based; details: Klebsiella aerogenes, read-out: Diameter of Growth Inhibition Zone, E. aerogenes
[4] = system: MTCC-739 (Escherichia coli); experiment: Agar-disc diffusion, E. coli; type: cell-based; details: MTCC739, read-out: Diameter of Growth Inhibition Zone, E. coli
[5] = system: MTCC-96 (Staphylococcus aureus); experiment: Agar-disc diffusion, S. aureus; type: cell-based; details: MTCC96, read-out: Diameter of Growth Inhibition Zone, S. aureus
E. coli = experiment: Minimal inhibitory concentration, E. coli; type: cell-based; details: Escherichia coli, read-out: Minimal Inhibitory Concentration (MIC), E. coli
S. aureus = experiment: Minimal inhibitory concentration, S. aureus; type: cell-based; details: Staphylococcus aureus, read-out: Minimal Inhibitory Concentration (MIC), S. aureus
Method in brief: as §1

[6] = system: Tyrosinase from mushrooms; experiment: Mushroom tyrosinase inhibition, L-dopa as substrate; type: biochemical; details: mean ± SD of three experiments

MIC (B. cereus) [µg/mL]	MIC (P. aeruginosa) [µg/mL]	MIC (E. coli) [µg/mL]	MIC (S. aureus) [µg/mL]	Tyrosinase inhibitory activity (%) at 25 μg/mL ([6]; 25 μg/mL) [%]	Tyrosinase inhibitory activity (%) at 50 μg/mL ([6]; 50 μg/mL) [%]	Tyrosinase inhibitory activity (%) at 100 μg/mL ([6]; 100 μg/mL) [%]	Compound	zone of inhibition at 100 µg/disc [1] [mm]	zone of inhibition at 100 µg/disc [2] [mm]	zone of inhibition at 100 µg/disc [3] [mm]	zone of inhibition at 100 µg/disc [4] [mm]	zone of inhibition at 100 µg/disc [5] [mm]
2 (≈ 6.04 µM)	1 (≈ 3.02 µM)	0.5 (≈ 1.51 µM)	1 (≈ 3.02 µM)	–	–	–	O=C(O)c1cn(C2CC2)c2cc(N3CCNCC3)c(F)cc2c1=O [Ciprofloxacin, ciprofloxacin]	22	26	30	27	25
–	–	–	–	55.67 ± 0.12	68.62 ± 0.32	85.54 ± 0.23	O=c1cc(CO)occ1O [Kojic acid, kojic acid]	–	–	–	–	–
